Source: ChEMBL document CHEMBL4017538, “Vitamin D Analogues with a p-Hydroxyphenyl Group at the C25 Position: Crystal Structure of Vitamin D Receptor Ligand-Binding Domain Complexed with the Ligand Explains the Mechanism Underlying Full Antagonistic Action” (J Med Chem, 2017)
Active and inactive are the calls of the source. No cut-off for these calls is given here.

How the values were obtained:
[1] = target: T1, Vitamin D3 receptor (Homo sapiens) (UniProt P11473); experiment: Partial agonist activity at human vitamin D receptor expressed in HEK293 cells after 16 hrs by dual luciferase reporter gene assay; type: cell-based
T1 sequence (whole entry): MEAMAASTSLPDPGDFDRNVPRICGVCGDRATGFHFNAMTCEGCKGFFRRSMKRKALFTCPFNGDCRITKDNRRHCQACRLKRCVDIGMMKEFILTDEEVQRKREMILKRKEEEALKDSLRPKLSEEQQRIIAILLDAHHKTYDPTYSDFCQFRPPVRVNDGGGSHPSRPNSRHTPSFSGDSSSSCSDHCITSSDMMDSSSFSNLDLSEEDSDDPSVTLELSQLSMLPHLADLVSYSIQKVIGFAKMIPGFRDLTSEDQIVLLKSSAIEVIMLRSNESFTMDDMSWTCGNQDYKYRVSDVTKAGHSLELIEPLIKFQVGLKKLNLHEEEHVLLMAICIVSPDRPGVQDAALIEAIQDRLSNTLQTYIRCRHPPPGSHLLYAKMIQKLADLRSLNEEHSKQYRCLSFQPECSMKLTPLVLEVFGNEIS
How it was run: (§1)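 Cells were co-transfected with full-length human VDR expression plasmid (pCMX-hVDR), a luciferase reporter carrying three copies of mouse osteopontin VDRE (SPPx3-TK-Luc), and a sea pansy luciferase internal control (pRL-CMV), then read by dual luciferase assay. Activity is scaled so that 10−8 M 1,25D3 equals 1 in Cos7 and 10−9 M 1,25D3 equals 1 in HEK293. Inhibition was tested in the presence of 1,25D3.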

[2] = target: T1, Vitamin D3 receptor (Homo sapiens); experiment: Ratio of 1,25-(OH)2D3 IC50 to test compound IC50 for displacement of [3H]-1,25-(OH)2D3 from N-terminal GST-tagged human recombinant vitamin D receptor ligand binding domain expressed in Escherichia coli BL21 (DE3) pLys S after 16 hrs
Vitamin D3 receptor [3] = target: T2, Vitamin D3 receptor (Homo sapiens, UniProt P11473); experiment: Displacement of [3H]-1,25-(OH)2D3 from N-terminal GST-tagged human recombinant vitamin D receptor ligand binding domain expressed in Escherichia coli BL21 (DE3) pLys S after 16 hrs
T2 sequence (P11473 whole entry): T1 sequence (whole entry)

[4] = target: T1, Vitamin D3 receptor (Homo sapiens); experiment: Antagonist activity at human vitamin D receptor expressed in African green monkey COS7 cells assessed as inhibition of 1,25D3-induced transactivation after 16 hrs by dual luciferase reporter gene assay; type: cell-based; how it was run: as §1
[5] = target: T1, Vitamin D3 receptor (Homo sapiens); experiment: Agonist activity at human vitamin D receptor expressed in African green monkey COS7 cells after 16 hrs by dual luciferase reporter gene assay; type: cell-based; how it was run: as §1
[6] = target: T1, Vitamin D3 receptor (Homo sapiens); experiment: Antagonist activity at VP16-fused human vitamin D receptor in HEK293 cells assessed as inhibition of ligand-induced GAL4-fused SRC1 coactivator recruitment by dual luciferase assay; type: cell-based
[7] = target: T1, Vitamin D3 receptor (Homo sapiens); experiment: Antagonist activity at VP16-fused human vitamin D receptor in HEK293 cells assessed as inhibition of ligand-induced GAL4-fused RXRalpha recruitment by dual luciferase assay; type: cell-based
Vitamin D3 receptor [8] = target: T2, Vitamin D3 receptor

Row | Structure (SMILES) | Activity [1] | relative affinity (IC50 ref/IC50 test) [2] | IC50 (Vitamin D3 receptor [3]) | antagonist activity (qualitative) [4] | Activity [5] | inhibition [6] | inhibition [7] | IC50 (Vitamin D3 receptor [8])
1 | C=C1[C@H](O)CC(=C/C=C2\CCC[C@]3(C)[C@@H]([C@H](C)CCCC(=O)c4ccc(O)cc4)CC[C@@H]23)C[C@H]1O | Active | 0.006 | 84 nM | Active | – | – | – | –
2 | C=C1[C@H](O)CC(=C/C=C2\CCC[C@]3(C)[C@@H]([C@H](C)[C@@H](CCCC)CCC(=O)c4ccc(O)cc4)CC[C@@H]23)C[C@H]1O | – | 0.028 | 20 nM | – | inactive | Active | inactive | –
3 | C=C1[C@H](O)CC(=C/C=C2\CCC[C@]3(C)[C@@H]([C@H](C)CCCC(O)(c4ccc(O)cc4)c4ccc(O)cc4)CC[C@@H]23)C[C@H]1O | – | 0.00096 | 520 nM | – | inactive | Active | Active | 800 nM
4 | C=C1[C@H](O)CC(=C/C=C2\CCC[C@]3(C)[C@@H]([C@H](C)[C@@H](CCCC)CCC(OC)c4ccc(O)cc4)CC[C@@H]23)C[C@H]1O (stereo partly specified) | Active | 0.031 | 23 nM | Active | – | – | – | –
5 | C=C1[C@H](O)CC(=C/C=C2\CCC[C@]3(C)[C@@H]([C@H](C)[C@@H](CCCC)CCC(O)(c4ccc(O)cc4)c4ccc(O)cc4)CC[C@@H]23)C[C@H]1O | – | 0.0042 | 130 nM | – | inactive | Active | inactive | 400 nM
6 | C=C1[C@H](O)CC(=C/C=C2\CCC[C@]3(C)[C@@H]([C@H](C)CCCC(OC)c4ccc(O)cc4)CC[C@@H]23)C[C@H]1O (stereo partly specified) | – | 0.0049 | 102 nM | – | – | – | – | –
7 | C=C1[C@H](O)CC(=C/C=C2\CCC[C@]3(C)[C@@H]([C@H](C)CCCC(O)c4ccc(O)cc4)CC[C@@H]23)C[C@H]1O (stereo partly specified) | Active | 0.0044 | 36 nM | Active | – | – | – | –
8 | C=C1[C@H](O)CC(=C/C=C2\CCC[C@]3(C)[C@@H]([C@H](C)[C@@H](CCCC)CCC(O)c4ccc(O)cc4)CC[C@@H]23)C[C@H]1O (stereo partly specified) | Active | 0.0094 | 17 nM | Dose-dependent effect | inactive | – | – | –
